Runt-CBFb FRET: inhibitors of human RUNX1 Runt domain binding to CBFb. Q01196+Q13951. Cerulean-Runt/Venus-CBFb FRET ratio 530/480, 1 h. inhibition, % at 20 µM. 0.46% of 220,000 active;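 active = inhibition over about 50% at 20 µM in the single-dose screen, limit read from the data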;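 also: 0% = DMSO wells and 100% = excess unlabeled CBFb competitor control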
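Assay system: Cerulean-Runt domain / Medium: Tris 50 mM pH 7.5, KCl, K2SO4, 0.01% BSA / Timing: protein complex preformed 1 h, compound exposure 1 h, room temperature, dark / Measured by: FRET, excitation 422 nm, emission at 530 and 480 nm / Evaluation: loss of energy transfer signal / Control set: 5 µM unlabeled CBFb as full-inhibition high control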
Hck-Nef inh: blocks Nef-activated human Hck kinase. P08631. Recombinant Hck-YEEI plus Nef, Z-Lyte FRET kinase assay. inhibition, % at 20 µM. 0.68% of 220,000 active. AID 463187;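 active = Hck-Nef kinase inhibition above about 50%, limit read from the data; inactive = inhibition below that limit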;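 also: 0% = DMSO with Hck plus Nef and 100% = Hck alone without Nef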
RanGTP-Imp inh: disruptors of Ran-importin-beta complex formation – biochemical, FRET, CFP-Ran, YFP-importin-beta, homogeneous, primary screen; inhibition, % (no concentration beside the values); 1.1% of 300,000 active; cell-free CFP-Ran/YFP-importin-beta FRET ratio;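 active = more than half of the replicate wells show a fall in the fluorescence ratio signal beyond about 16%, limit read from the data, passing the limit was not always enough; inconclusive = exactly half of the replicate wells pass the set limit; inactive = fewer than half of replicates pass the limit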;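 also: 0% = DMSO wells and 100% = Ran loaded with GDP instead of GTP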
Tb hexokinase: T. brucei hexokinase 1 inhibition | 0.11% of 220,000 active | inhibition, % at 10 µM | recombinant TbHK1, G6PDH-coupled NADH A340;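 active = inhibition of 50% or more in the single-dose primary screen; inactive = inhibition below 50%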
p97 inhibitor: human p97 ATPase inhibition. 0.42% of 220,000 active. inhibition, % at 8 µM. P55072. AID 1481. recombinant p97 ATPase, Kinase-Glo ATP luminescence, 3 h; in the data active = inhibition above about 15%;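 also: 0% = DMSO vehicle and 100% = wells lacking enzyme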
Target sequence (P55072 whole entry, looked up): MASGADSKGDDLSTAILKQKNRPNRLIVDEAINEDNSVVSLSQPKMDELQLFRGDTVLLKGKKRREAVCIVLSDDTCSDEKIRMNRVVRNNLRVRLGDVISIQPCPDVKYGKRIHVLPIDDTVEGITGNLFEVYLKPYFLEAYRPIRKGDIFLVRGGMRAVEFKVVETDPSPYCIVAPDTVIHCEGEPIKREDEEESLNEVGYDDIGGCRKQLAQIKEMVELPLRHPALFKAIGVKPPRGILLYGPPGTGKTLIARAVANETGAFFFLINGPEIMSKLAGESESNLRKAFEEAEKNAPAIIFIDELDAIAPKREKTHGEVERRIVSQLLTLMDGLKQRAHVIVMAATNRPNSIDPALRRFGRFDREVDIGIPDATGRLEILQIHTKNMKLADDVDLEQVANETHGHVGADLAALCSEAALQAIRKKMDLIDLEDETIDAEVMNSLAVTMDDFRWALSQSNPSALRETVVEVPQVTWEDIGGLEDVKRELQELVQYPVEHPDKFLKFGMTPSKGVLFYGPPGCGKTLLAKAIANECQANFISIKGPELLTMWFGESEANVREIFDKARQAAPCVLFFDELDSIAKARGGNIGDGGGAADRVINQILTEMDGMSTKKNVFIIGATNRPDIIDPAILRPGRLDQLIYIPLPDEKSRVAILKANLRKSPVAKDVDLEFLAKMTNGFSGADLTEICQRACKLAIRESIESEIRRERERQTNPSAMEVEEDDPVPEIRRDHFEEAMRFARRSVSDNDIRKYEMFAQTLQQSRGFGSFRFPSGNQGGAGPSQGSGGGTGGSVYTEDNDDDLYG
Runt-SMMHC FRET: Runt domain-CBFb-SMMHC interaction inhibition; Cerulean-Runt/Venus-CBFb-SMMHC FRET ratio 530/480, 1 h; inhibition, % at 20 µM; 0.74% of 220,000 active; Q01196+Q13951; AID 1434;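 active = mean inhibition across duplicate retests at 20 µM reaching about 50%, limit read from the data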;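 also: 0% = DMSO wells and 100% = wells with excess untagged CBFb-SMMHC; inhibitors lower the FRET ratio by blocking Runt binding to CBFb-SMMHC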
Runt-CBFb TRFRET: Runt-CBFb binding inhibition. shares compounds with Runt-CBFb FRET. TR-FRET RUNX1 Runt domain-CBFb binding. inhibition, % at 20 µM. 20% of 480 active; in the data active = inhibition above about 40%
Starred values were filed as active, the others as inactive. Rows were chosen to be rich in hits. Some 2.1% of all compounds tested hit in one or more screens of this group.

Results for COc1ccccc1N1CCN(Cc2ccsc2)CC1 ?
Runt-CBFb FRET: 54*; Hck-Nef inh: 3; RanGTP-Imp inh: 7; Tb hexokinase: 6; p97 inhibitor: 8; Runt-SMMHC FRET: 1; Runt-CBFb TRFRET: -6

Results for Cc1[nH]c2ccccc2c1SCC(=O)O ?
Runt-CBFb FRET: 70*; Hck-Nef inh: -7; RanGTP-Imp inh: -4; Tb hexokinase: 6; p97 inhibitor: 2; Runt-SMMHC FRET: -9; Runt-CBFb TRFRET: -28

What do the screens show for `COc1cc(C2C3=C(CCCC3=O)Nc3ccc4ncccc4c32)ccc1O` (stereo unspecified)?
Runt-CBFb FRET: 4; Hck-Nef inh: -15; RanGTP-Imp inh: -2; Tb hexokinase: -7; p97 inhibitor: 5; Runt-SMMHC FRET: 2

How did O=C(NCc1cccc(CNC(=O)C(=O)NCc2ccco2)c1)C(=O)NCc1ccco1 do in these assays?
Runt-CBFb FRET: 0; Hck-Nef inh: 5; RanGTP-Imp inh: 0; Tb hexokinase: -1; p97 inhibitor: 5; Runt-SMMHC FRET: 1

Results for Cc1ncc(CO)c(/C=N/NC(=O)c2cc(O)c(O)c(O)c2)c1O ?
Runt-CBFb FRET: 57*; Hck-Nef inh: -29; RanGTP-Imp inh: 8; Tb hexokinase: -4; p97 inhibitor: 6; Runt-SMMHC FRET: 51*; Runt-CBFb TRFRET: 66*

Results for CNC(=O)c1c(NC(=O)CCS(=O)(=O)c2ccccc2)sc2c1CCN(C(=O)OC)C2 ?
RanGTP-Imp inh: 7

What do the screens show for `COc1ccc(Cn2c3nc4ccccc4nc3c3c(=O)n(Cc4ccco4)c(C)nc32)cc1`?
Runt-CBFb FRET: 52*; Runt-SMMHC FRET: 48; Runt-CBFb TRFRET: -29

How did CCCOC(=O)C1=C(C)NC2=C(C(=O)CC(C)(C)C2)C1c1cccnc1 (stereo unspecified) do in these assays?
Runt-CBFb FRET: 63*; Hck-Nef inh: 33; RanGTP-Imp inh: inconclusive; Tb hexokinase: -8; p97 inhibitor: 4; Runt-SMMHC FRET: 127*; Runt-CBFb TRFRET: -15

How did Brc1ccc2[nH]c3c(c2c1)CCC3 do in these assays?
Runt-CBFb FRET: 4; Hck-Nef inh: 4; RanGTP-Imp inh: 0; Tb hexokinase: -5; p97 inhibitor: 0; Runt-SMMHC FRET: 2

What do the screens show for `Cc1ccc(-c2nc3cc(C)ccc3o2)cc1`?
Runt-CBFb FRET: 0; Hck-Nef inh: 3; RanGTP-Imp inh: 2; Tb hexokinase: 8; p97 inhibitor: 4; Runt-SMMHC FRET: -3

Results for Oc1ccc(/C=N/N=C(c2ccccc2)c2ccccc2)c(O)c1O ?
Runt-CBFb FRET: 57*; Hck-Nef inh: -1; Tb hexokinase: 4; p97 inhibitor: 8; Runt-SMMHC FRET: 46; Runt-CBFb TRFRET: 63*

What do the screens show for `COc1ccc(-c2noc(CCC(=O)N3CCC(C)CC3)n2)cc1`?
Runt-CBFb FRET: 85*; Hck-Nef inh: 0; RanGTP-Imp inh: 0; Tb hexokinase: 0; p97 inhibitor: -3; Runt-SMMHC FRET: -2; Runt-CBFb TRFRET: -2

Results for O=C(Nc1ccc(Cl)cc1)N1CCCC1 ?
Runt-CBFb FRET: 0; Hck-Nef inh: -1; RanGTP-Imp inh: 1; Tb hexokinase: 2; p97 inhibitor: 2; Runt-SMMHC FRET: 5

How did O=C(C1CCCCC1)N1CCc2ccccc21 do in these assays?
Runt-CBFb FRET: 1; Hck-Nef inh: 22; RanGTP-Imp inh: -1; Tb hexokinase: -2; p97 inhibitor: 4; Runt-SMMHC FRET: 0

How did Cc1ccc(C(=O)N/N=c2\oc3ccccc3cc2C(N)=O)cc1 do in these assays?
RanGTP-Imp inh: -5

What do the screens show for `O=C(COc1cccc(Cl)c1Cl)Nc1ccc2c(c1)CCC2`?
Runt-CBFb FRET: 63*; Hck-Nef inh: 0; RanGTP-Imp inh: 3; Tb hexokinase: -6; p97 inhibitor: 3; Runt-SMMHC FRET: -13; Runt-CBFb TRFRET: -27

How did CC1CCN(C(=O)Cn2nnc(-c3ccccc3)n2)CC1 do in these assays?
RanGTP-Imp inh: 3

Results for CNC(=O)/C(C#N)=C/c1c(N(Cc2ccccc2)Cc2ccccc2)nc2c(C)cccn2c1=O ?
Runt-CBFb FRET: 62*; Hck-Nef inh: -1; RanGTP-Imp inh: 1; Tb hexokinase: -17; p97 inhibitor: -2; Runt-SMMHC FRET: 115*; Runt-CBFb TRFRET: -14

Results for Fc1ccc(-c2ccnc(=S)[nH]2)cc1 ?
Runt-CBFb FRET: 52*; Hck-Nef inh: -2; RanGTP-Imp inh: 0; Tb hexokinase: -14; p97 inhibitor: 1; Runt-SMMHC FRET: 34; Runt-CBFb TRFRET: 2

What do the screens show for `CCOc1ccc(C(=O)COC(=O)c2cccc(-n3cnnn3)c2)cc1`?
RanGTP-Imp inh: -4

What do the screens show for `COC(=O)c1ccc2nc(NC(=O)C3CCCCC3)sc2c1`?
Runt-CBFb FRET: -3; Hck-Nef inh: 21; RanGTP-Imp inh: -3; Tb hexokinase: 0; p97 inhibitor: 6; Runt-SMMHC FRET: -1

Results for O=C1C2C3C=CC(CO)(O3)C2C(=O)N1c1ccccc1-c1ccccc1 (stereo unspecified) ?
Runt-CBFb FRET: 61*; Hck-Nef inh: 5; Tb hexokinase: 2; p97 inhibitor: 2; Runt-SMMHC FRET: 68*; Runt-CBFb TRFRET: 70*

Results for O=C(CSc1nnc(NC(=O)c2c(F)cccc2F)s1)NCc1ccc(F)cc1 ?
RanGTP-Imp inh: 10

How did C/C(=N/NC(=O)c1cc(O)c(O)c(O)c1)c1ccc([N+](=O)[O-])cc1 do in these assays?
Runt-CBFb FRET: 54*; Hck-Nef inh: 23; RanGTP-Imp inh: 9; Tb hexokinase: -2; p97 inhibitor: 7; Runt-SMMHC FRET: 50; Runt-CBFb TRFRET: 67*

Results for CS(=O)(=O)c1ccc(C(=O)OCC(=O)c2ccc(Cl)s2)cc1 ?
RanGTP-Imp inh: 2

How did CCc1c(C)c(C#N)c2nc3ccccc3n2c1Nc1c(C)n(C)n(-c2ccccc2)c1=O do in these assays?
Runt-CBFb FRET: 56*; Hck-Nef inh: 8; RanGTP-Imp inh: 40*; Tb hexokinase: 29; p97 inhibitor: -4; Runt-SMMHC FRET: 92*; Runt-CBFb TRFRET: 24

Results for CCC(C)NC(=O)c1ccc(CSc2nc3ccncc3n2Cc2ccc(F)cc2)cc1 (stereo unspecified) ?
Runt-CBFb FRET: -6; Hck-Nef inh: -24; RanGTP-Imp inh: 1; Tb hexokinase: -2; p97 inhibitor: 5; Runt-SMMHC FRET: 1

Source: PubChem (several laboratories)
